Measurements published in PMC11542726 (Methods in enzymology, 2024).
Entries after “also recorded” stand apart in the source; their conditions may differ.

Columns and labels:
Crk SH2 [1] = assay: Fluorescence polarization; assay type: mouse Crk protein 1 – 118 identical to human CRK protein; details: direct binding; various concentrations of FAM-conjugated peptides titrated into 4 nM Crk SH2, 20 mM HEPES pH 7.5, 0.025% Triton X-100; 384-well, 480-nm excitation, 535-nm emission; repeated at least three times; Figure 6A
Crk SH2 [2] = assay: FP competition assay: unlabeled peptides vs FAM-DVpYDVPP; assay type: binding, mouse Crk protein 1 – 118 identical to human CRK protein; details: 4 nM FAM-labeled phosphorylated peptide, 150 nM Crk SH2, unlabeled competitor peptides; data not shown
Procedure, shortened: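 Polarization is read as mP values. For each unlabeled peptide, the concentration giving 50% displacement of the FAM probe is obtained by non-linear regression.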

Crk SH2 [3] = assay: Differential scanning fluorimetry; assay type: binding, mouse Crk protein 1 – 118 identical to human CRK protein; details: 10 μM Crk SH2, 10X SYPRO Orange, peptides 0-300 μM, 50 mM HEPES, pH 7.5, 150 mM NaCl; 25 to 95°C at 0.2°C/s; Figure 6B
Procedure, shortened: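 Before dye addition, Crk SH2 (10 μM final) is preincubated with peptides, dispensed from DMSO or buffer, for 30 min at room temperature. SYPRO Orange is then added and samples are melted. Tm is taken from the fluorescence curve or its first derivative as the half-unfolded point. ΔTm is the change in Tm on ligand binding. A DMSO series of 0–2% was also run.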

Crk SH2 vs CrkL SH2 = assay: Comparison of affinity of FAM-DVpYDVPP for Crk SH2 vs CrkL SH2; assay type: binding, mouse; details: comparison in words; assay and values not given

Substance	Increase in FP / polarization (mP) (Crk SH2 [1])	Competition of binding of Crk SH2 with FAM-DVpYDVPP (Crk SH2 [2])	Shift of thermal unfolding curve / Tm (Crk SH2 [3])	Relative affinity, Crk SH2 vs CrkL SH2 (Crk SH2 vs CrkL SH2)
FAM-DVYDVPP	no significant increase in FP is observed; also recorded: No polarization is detected			
DVYDVPP		much less significantly	no significant shift in Tm was observed; also recorded: no significant binding	
DVpYDVPP-OH		effectively competed out	shift to the right; also recorded: unfolding curves shifted	
FAM-DVpYDVPP	a significant increase in FP is measured			Crk SH2 showed a higher affinity
DVFDVPP-OH		much less significantly		
